Values after ≈ are worked out from the molar mass of the structure shown.
Experiments:
[1] = Estimated solubility (buffer pH 7.4); assay type: ADME; settings: read-out: S
Method in brief: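 Solubility was estimated in pH 7.4 phosphate buffer.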

[2] = system: Human immunodeficiency virus 1; test: In vitro for inhibition of cytopathic effect of HIV-1 3B in MT-4 lymphocytes.; assay type: functional, organism-based
Method in brief: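 MT-4 lymphocytes were infected with HIV-1 3B at an MOI of either 0.001 or 0.032 tissue culture infective dose per cell. EC50 is the concentration preventing 50% of viral cytopathic effect, from a single triplicate assay. No effect means no activity up to 100 μM or up to the cytotoxic concentration.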

[3] = target: Human immunodeficiency virus type 1 protease (Human immunodeficiency virus 1, UniProt Q72874); test: Inhibition of purified recombinant HIV-1 protease in a fluorogenic assay
Method in brief: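 Purified recombinant HIV-1 protease, with cleavage of the fluorogenic substrate DABCYL-[…]-Pro-Ile-Val-Gln-EDANS as read-out. Value is the inhibitor concentration giving 50% inhibition of protease activity.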

MT4 = test: In vitro for cytotoxicity in MT-4 lymphocytes in the absence of HIV infection.; assay type: functional; settings: Homo sapiens
Method in brief: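 Uninfected MT-4 lymphocytes were cultured with compound. CC50 is the concentration at which 50% of cells remain viable.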

Row | EC50 [2] | SMILES | solubility [1] | IC50 [3] | CC50 (MT4)
1 | 1100 nM | CC(C)[C@H](NC(=O)/C=C/c1ccccn1)C(=O)N[C@@H](Cc1ccccc1)[C@@H](O)[C@@H](O)[C@H](Cc1ccccc1)NC(=O)[C@H](NC(=O)/C=C/c1ccccn1)C(C)C | 6.8 µg/mL (≈ 8.94 µM) | < 1 nM | > 100000 nM
2 | 190 nM | CC(C)[C@H](NC(=O)N(C)Cc1cscn1)C(=O)N[C@@H](Cc1ccccc1)[C@@H](O)[C@H](O)[C@H](Cc1ccccc1)NC(=O)[C@H](NC(=O)N(C)Cc1cscn1)C(C)C | 159 µg/mL (≈ 197 µM) | < 1 nM | > 100000 nM
3 | 560 nM | CC(C)[C@H](NC(=O)N(C)Cc1ccccn1)C(=O)N[C@@H](Cc1ccccc1)[C@H](O)[C@@H](O)[C@H](Cc1ccccc1)NC(=O)[C@H](NC(=O)N(C)Cc1csc(N)n1)C(C)C | 386 µg/mL (≈ 473 µM) | < 1 nM | > 100000 nM
4 | 450 nM | CC(C)[C@H](NC(=O)OCc1ccccn1)C(=O)N[C@@H](Cc1ccccc1)[C@@H](O)[C@@H](O)[C@H](Cc1ccccc1)NC(=O)[C@H](NC(=O)OCc1ccccn1)C(C)C | 5.4 µg/mL (≈ 7.02 µM) | < 1 nM | > 100000 nM
5 | 440 nM | CC(C)[C@H](NC(=O)OCc1cccnc1)C(=O)N[C@@H](Cc1ccccc1)[C@@H](O)[C@@H](O)[C@H](Cc1ccccc1)NC(=O)[C@H](NC(=O)OCc1cccnc1)C(C)C | 31 µg/mL (≈ 40.3 µM) | < 1 nM | > 100000 nM
6 | 70 nM | CC(C)[C@H](NC(=O)c1cc2ccccc2[nH]1)C(=O)N[C@@H](Cc1ccccc1)[C@@H](O)[C@@H](O)[C@H](Cc1ccccc1)NC(=O)[C@H](NC(=O)c1cc2ccccc2[nH]1)C(C)C |  | < 1 nM | 49000 nM
7 | 110 nM | CC(C)[C@H](NC(=O)OCc1ccccc1)C(=O)N[C@@H](Cc1ccccc1)[C@@H](O)[C@@H](O)[C@H](Cc1ccccc1)NC(=O)[C@H](NC(=O)OCc1ccccc1)C(C)C | < 0.03 µg/mL | < 1 nM | > 100000 nM
8 | 70 nM | CC(C)[C@H](NC(=O)OCc1ccccc1)C(=O)N[C@@H](Cc1ccccc1)[C@H](O)[C@H](O)[C@H](Cc1ccccc1)NC(=O)[C@H](NC(=O)OCc1ccccc1)C(C)C |  | < 1 nM | > 100000 nM
9 | 90 nM | CC(C)[C@H](NC(=O)OCc1ccccc1)C(=O)N[C@@H](Cc1ccccc1)[C@@H](O)[C@H](O)[C@H](Cc1ccccc1)NC(=O)[C@H](NC(=O)OCc1ccccc1)C(C)C |  | < 1 nM | > 100000 nM

Further lines, the compound ahead of its results:

Row | SMILES | EC50 [2] | solubility [1] | IC50 [3] | CC50 (MT4)
10 | CC(C)[C@H](NC(=O)/C=C/c1cccnc1)C(=O)N[C@@H](Cc1ccccc1)C(O)[C@H](Cc1ccccc1)NC(=O)[C@H](NC(=O)/C=C/c1cccnc1)C(C)C (stereo partly specified) | 2800 nM | 4.9 µg/mL (≈ 6.7 µM) | 2.2 nM | > 100000 nM
11 | CC(C)[C@H](NC(=O)N(C)Cc1ccccn1)C(=O)N[C@@H](Cc1ccccc1)[C@@H](O)[C@H](O)[C@H](Cc1ccccc1)NC(=O)[C@H](NC(=O)N(C)Cc1ccccn1)C(C)C | 270 nM | 197 µg/mL (≈ 248 µM) | < 1 nM | > 100000 nM
12 | CC(C)[C@H](NC(=O)CN1CCOCC1)C(=O)N[C@@H](Cc1ccccc1)[C@@H](O)[C@@H](O)[C@H](Cc1ccccc1)NC(=O)[C@H](NC(=O)CN1CCOCC1)C(C)C |  |  | 7.5 nM | 
13 | CC(C)[C@H](NC(=O)N(C)Cc1nc2ccccc2[nH]1)C(=O)N[C@@H](Cc1ccccc1)[C@@H](O)[C@@H](O)[C@H](Cc1ccccc1)NC(=O)[C@H](NC(=O)N(C)Cc1nc2ccccc2[nH]1)C(C)C | 5000 nM | 12 µg/mL (≈ 13.7 µM) | < 1 nM | 55000 nM
14 | CC(C)[C@H](NC(=O)CCN1CCOCC1)C(=O)N[C@@H](Cc1ccccc1)[C@@H](O)[C@@H](O)[C@H](Cc1ccccc1)NC(=O)[C@H](NC(=O)CCN1CCOCC1)C(C)C | 53000 nM | > 1050 µg/mL | 23 nM | > 100000 nM
15 | CC(C)[C@H](NC(=O)N(C)Cc1nccs1)C(=O)N[C@@H](Cc1ccccc1)[C@@H](O)[C@@H](O)[C@H](Cc1ccccc1)NC(=O)[C@H](NC(=O)N(C)Cc1nccs1)C(C)C | 1700 nM | 137 µg/mL (≈ 170 µM) | 1 nM | > 100000 nM
16 | CC(C)[C@H](NC(=O)OCC1CCCCN1C)C(=O)N[C@@H](Cc1ccccc1)[C@@H](O)[C@H](Cc1ccccc1)NC(=O)[C@H](NC(=O)OCc1ccccc1)C(C)C (stereo partly specified) |  | 19 µg/mL (≈ 25.1 µM) | 63 nM | 
17 | CC(C)[C@H](NC(=O)N(C)Cc1nc2ccccc2[nH]1)C(=O)N[C@@H](Cc1ccccc1)[C@@H](O)[C@H](O)[C@H](Cc1ccccc1)NC(=O)[C@H](NC(=O)N(C)Cc1nc2ccccc2[nH]1)C(C)C | 1700 nM | 6.6 µg/mL (≈ 7.56 µM) | < 1 nM | 27000 nM
18 | CC(C)[C@H](NC(=O)c1cc2ccccc2[nH]1)C(=O)N[C@@H](Cc1ccccc1)C(O)[C@H](Cc1ccccc1)NC(=O)[C@H](NC(=O)c1cc2ccccc2[nH]1)C(C)C (stereo partly specified) | 8900 nM |  | 1.2 nM | 58000 nM
19 | CC(C)[C@H](NC(=O)N(C)Cc1cccnc1)C(=O)N[C@@H](Cc1ccccc1)[C@@H](O)[C@@H](O)[C@H](Cc1ccccc1)NC(=O)[C@H](NC(=O)N(C)Cc1cccnc1)C(C)C | 5700 nM | 338 µg/mL (≈ 425 µM) | 1.6 nM | > 100000 nM
20 | CC(C)[C@H](NC(=O)N(C)Cc1nccs1)C(=O)N[C@@H](Cc1ccccc1)[C@H](O)[C@H](O)[C@H](Cc1ccccc1)NC(=O)[C@H](NC(=O)N(C)Cc1nccs1)C(C)C | 390 nM | 57 µg/mL (≈ 70.6 µM) | < 1 nM | > 100000 nM
21 | CC(C)[C@H](NC(=O)N(C)Cc1ccccn1)C(=O)N[C@@H](Cc1ccccc1)[C@H](O)[C@H](O)[C@H](Cc1ccccc1)NC(=O)[C@H](NC(=O)N(C)Cc1ccccn1)C(C)C | 170 nM | 3.6 µg/mL (≈ 4.53 µM) | < 1 nM | > 100000 nM
22 | CC(C)[C@H](NC(=O)OCc1ccccn1)C(=O)N[C@@H](Cc1ccccc1)[C@@H](O)[C@H](Cc1ccccc1)NC(=O)[C@H](NC(=O)OCc1ccccc1)C(C)C | 2200 nM | 0.6 µg/mL (≈ 0.813 µM) | 3 nM | > 100000 nM
23 | CC(C)[C@H](NC(=O)OCc1ccncc1)C(=O)N[C@@H](Cc1ccccc1)[C@@H](O)[C@@H](O)[C@H](Cc1ccccc1)NC(=O)[C@H](NC(=O)OCc1ccncc1)C(C)C | 610 nM | 55 µg/mL (≈ 71.5 µM) | 1.7 nM | > 100000 nM
24 | CC(C)[C@H](NC(=O)OCc1cccnc1)C(=O)N[C@@H](Cc1ccccc1)[C@H](O)[C@H](O)[C@H](Cc1ccccc1)NC(=O)[C@H](NC(=O)OCc1cccnc1)C(C)C |  | 0.41 µg/mL (≈ 0.533 µM) | < 1 nM | 
25 | CC(C)[C@H](NC(=O)OCc1cccnc1)C(=O)N[C@@H](Cc1ccccc1)[C@@H](O)[C@H](O)[C@H](Cc1ccccc1)NC(=O)[C@H](NC(=O)OCc1cccnc1)C(C)C |  | 0.5 µg/mL (≈ 0.65 µM) | < 1 nM | 
26 | CC(C)[C@H](NC(=O)OCCN1CCOCC1)C(=O)N[C@@H](Cc1ccccc1)C(O)[C@H](Cc1ccccc1)NC(=O)[C@H](NC(=O)OCCN1CCOCC1)C(C)C (stereo partly specified) |  | 273 µg/mL (≈ 349 µM) | 180 nM | 
27 | CC(C)[C@H](NC(=O)OCc1ccccc1)C(=O)N[C@@H](Cc1ccccc1)[C@@H](O)[C@H](Cc1ccccc1)NC(=O)[C@H](NC(=O)OCc1ccccc1)C(C)C |  | > 0.03 µg/mL |  | > 100000 nM

— ChEMBL document CHEMBL1126582, “Symmetry-based inhibitors of HIV protease. Structure-activity studies of acylated 2,4-diamino-1,5-diphenyl-3-hydroxypentane and 2,5-diamino-1,6-diphenylhexane-3,4-diol” (J Med Chem, 1993)
